Tests used:
[1] = system: Hepatocyte; assay: Cytotoxicity against human hepatocytes assessed as change in morphological integrity up to 25 uM; format: cell-based
[2] = biological target: T1, Cytochrome P450 2A6 (Homo sapiens, UniProt P11509); assay: Inhibition of CYP2A6 in human liver microsomes assessed as coumarin 7-hydroxylation after 3 mins by LC-MS/MS analysis in presence of NADPH; format: ADME
T1 sequence (P11509 whole entry): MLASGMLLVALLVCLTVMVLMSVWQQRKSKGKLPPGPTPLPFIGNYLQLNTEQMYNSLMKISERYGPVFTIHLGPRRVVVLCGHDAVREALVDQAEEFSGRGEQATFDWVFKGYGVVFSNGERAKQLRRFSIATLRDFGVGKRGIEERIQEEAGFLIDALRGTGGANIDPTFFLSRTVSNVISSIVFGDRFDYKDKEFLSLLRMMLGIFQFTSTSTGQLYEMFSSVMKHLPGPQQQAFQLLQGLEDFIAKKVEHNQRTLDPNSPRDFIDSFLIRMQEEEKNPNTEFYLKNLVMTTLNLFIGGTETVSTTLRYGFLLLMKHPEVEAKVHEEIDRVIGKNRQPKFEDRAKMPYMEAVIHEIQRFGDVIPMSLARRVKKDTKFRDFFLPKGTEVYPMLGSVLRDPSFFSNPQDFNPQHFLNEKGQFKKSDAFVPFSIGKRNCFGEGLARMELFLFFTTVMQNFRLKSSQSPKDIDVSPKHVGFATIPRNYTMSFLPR

[3] = biological target: T1, Cytochrome P450 2A6; assay: Inhibition of CYP2A6 in human liver microsomes assessed as coumarin 7-hydroxylation preincubated for 15 mins by LC-MS/MS analysis in presence of NADPH; format: ADME
[4] = biological target: T2, Cytochrome P450 3A4 (Homo sapiens, UniProt P08684); assay: Inhibition of CYP3A4 in human liver microsomes assessed as testosterone 6beta-hydroxylation preincubated for 15 mins by LC-MS/MS analysis in presence of NADPH; format: ADME
T2 sequence (P08684 whole entry): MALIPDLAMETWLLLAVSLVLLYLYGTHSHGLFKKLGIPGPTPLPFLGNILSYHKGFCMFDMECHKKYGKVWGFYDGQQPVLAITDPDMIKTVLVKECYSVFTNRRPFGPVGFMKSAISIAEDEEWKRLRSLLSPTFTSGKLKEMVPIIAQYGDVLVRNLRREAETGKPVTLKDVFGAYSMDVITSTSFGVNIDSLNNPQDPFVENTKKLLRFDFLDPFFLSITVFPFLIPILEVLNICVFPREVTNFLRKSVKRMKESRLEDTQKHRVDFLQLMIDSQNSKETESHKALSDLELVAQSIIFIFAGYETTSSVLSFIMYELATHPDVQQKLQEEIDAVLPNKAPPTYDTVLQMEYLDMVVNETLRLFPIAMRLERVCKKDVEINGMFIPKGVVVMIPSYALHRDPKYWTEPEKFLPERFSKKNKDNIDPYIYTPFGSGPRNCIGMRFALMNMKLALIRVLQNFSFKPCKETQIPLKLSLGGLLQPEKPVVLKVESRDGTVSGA

[5] = biological target: T2, Cytochrome P450 3A4; assay: Drug metabolism assessed as human CYP3A4-mediated metabolite formation treated with 10 uM of [14C]saxagliptin after 30 mins by LC-MS/MS analysis; format: ADME; settings: recombinant enzyme, 0.5 h
Procedure, shortened: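 Expressed human CYP3A4 or CYP3A5 at 500 pmol/ml, incubated with 10 µM [14C]saxagliptin and 1 mM NADPH in 100 mM phosphate buffer pH 7.4 at 37°C for 30 min. Stopped with ice-cold acetonitrile; analysed by LC-MS/MS and off-line radioanalysis.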

[6] = system: Liver microsome; assay: Drug level in human liver microsomes treated with 10 uM of [14C]saxagliptin after 1 hr by LC-MS/MS analysis in presence of NADPH; format: ADME
Procedure, shortened: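 Pooled HLM at 1 mg/ml protein, incubated with 10 µM [14C]saxagliptin and 1 mM NADPH in 100 mM phosphate buffer pH 7.4 at 37°C for 60 min. Quenched with ice-cold acetonitrile; supernatant analysed by LC-MS/MS and off-line radioanalysis.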

SMILES	Activity [1]	IC50 [2]	IC50 [3]	IC50 [4]	Drug metabolism [5]	Drug metabolism [6]
N#C[C@@H]1C[C@@H]2C[C@@H]2N1C(=O)[C@@H](N)C12CC3CC(CC(O)(C3)C1)C2 [SAXAGLIPTIN ANHYDROUS]	Non-toxic					
N#C[C@@H]1C[C@@H]2C[C@@H]2N1C(=O)[C@@H](N)C12CC3CC(O)(CC(O)(C3)C1)C2		> 200 µM	> 200 µM	> 200 µM	metabolite_detected	metabolite_detected

Source: ChEMBL document CHEMBL3526095, “Characterization of the in vitro and in vivo metabolism and disposition and cytochrome P450 inhibition/induction profile of saxagliptin in human” (Drug Metab Dispos, 2012)
